Assay results published in ChEMBL document CHEMBL4513216, “Probing the Open Global Health Chemical Diversity Library for Multistage-Active Starting Points for Next-Generation Antimalarials” (ACS Infect Dis, 2020).

Experiment: Toxicity liver stage against HepG2, at 10uM
Type: cell-based
Parameters: test concentration 10 uM, cell line HepG2-A16-CD81EGFP
Conditions: human, HepG2-A16-CD81EGFP cells; read-out: INHIBITION
Summary of the method: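 Uninfected HepG2-A16-CD81EGFP cells, 3 × 10^3 per well, 1536-well, plated on prespotted compound at 10 μM final, parasite-free screening media added to match infected plates; puromycin 10 μM positive, DMSO 0.5% negative; run in parallel with 48 h PbLuc assay at 37 °C, 5% CO2; viability by CellTiter-Glo luminescence, normalized to controls.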

| Compound | cytotoxicity at 10 µM [%] |
| --- | --- |
| COc1ccc(-c2n[nH]cc2CN(C)CCCN2CCOCC2)c(F)c1 | -2.26 |
| COc1cc(C(=O)NS(=O)(=O)c2cncc(Br)c2)cc(OC)c1C | 4.77 |
| Cc1cccc(-n2cc(CN3CCN(C)[C@@H]4CS(=O)(=O)C[C@@H]43)cn2)c1 | 2.25 |
| CCN(Cc1cc(F)c(OC)c(Cl)c1)Cc1noc(CC(C)C)n1 | -2.84 |
| CC(CCSc1ccccc1)N1CCN(C(=O)c2ccccc2O)CC1 (stereo not given) | 8.97 |
| COc1cc(C#N)ccc1OCC(=O)N(C1CC1)C(C)c1ccco1 (stereo not given) | 1.18 |
| CCc1ccc2c(c1)C(CCNC(=O)c1sccc1C)C(=O)N2 (stereo not given) | -52.3 |
| CCc1ocnc1C(=O)N1CCCC(n2nc(C)nc2C)C1 (stereo not given) | -11.5 |
| Cc1nccn1CCC(=O)N1CCCN(CCCc2ccccc2)CC1 | -13.6 |
| O=C(NCC(F)(F)F)C1CN(C(=O)c2cnccn2)C1 | 2.24 |
| CNC(=O)Cn1ccc2ccc(NC(=O)NC(C)C(C)C)cc21 (stereo not given) | 3.36 |
| CN(C)c1ncc2c(n1)N(C)CCN(CC1CC1)C2=O | -1.36 |
| Cc1nn(C)c(Cl)c1C1CCCN1C(=O)c1ccc2nncn2c1 (stereo not given) | -10.2 |
| O=C(NCCCN1CCc2ccccc2C1)c1ccccc1Br | -10.2 |
| Cc1noc(C)c1CN1CCO[C@H]2CN(Cc3cccc(F)c3)C[C@H]21 | -99.8 |
| COc1cccc(CNCC2CCN(CC(C)O)CC2)c1OC (stereo not given) | -0.191 |
| CC(C)CC(=O)N1CC[C@H]2N(C)CC[C@@]2(C(=O)Nc2ccccc2)CC1 | -4.71 |
| CCC1=NC(SCC(=O)c2ccc(OC)cc2)c2cc(CC)sc2N1 (stereo not given) | 9.4 |
| O=C(NCCc1cccs1)N1CCC[C@H]1CO | 10.3 |
| CCn1cc(S(=O)(=O)N2CCC3(CCCN(CC4CCC4)C3=O)C2)cn1 (stereo not given) | 2.45 |
| CC(C)CCC(=O)N1CC[C@@H]2[C@H](CC1)N(S(C)(=O)=O)CCS2(=O)=O | 3.7 |
| O=C1COc2cc(S(=O)(=O)NCCC3=CCCCC3)c(Br)cc2N1 | 15.7 |

| Compound | cytotoxicity at 10 µM [%] |
| --- | --- |
| Cc1cc(C(N)=O)ccc1NC(=O)c1nc(N2CCCCC2)ncc1Cl | -13.9 |
| Cc1nccn1C1CCCN(C(=O)c2ccc3c(c2)CCC3)C1 (stereo not given) | -13.8 |
| N#Cc1cccc(CS(=O)(=O)NC(Cc2ccccc2)C(N)=O)c1 (stereo not given) | 9.16 |
| CC(C)c1cc(C(=O)O)nc2[nH]c(=O)[nH]c(=O)c12 | -3.25 |
| Cc1cc(C(=O)N2CCc3nnc(N)cc3C2)c(C)n1-c1cccnc1 | -1.25 |
| Cc1ccc(C(=O)N2CCN(Cc3ccccc3)CC2)n1C | -1.28 |
| COc1ccc(CN2CCC=C(C(C)NC(C)=O)C2)cc1 (stereo not given) | -5.5 |
| Cc1cccc(CN2CCCC[C@H]3CN(c4ncccn4)C[C@H]32)c1 | 1.18 |
| COCC1CCCCN1Cc1nc(-c2ccoc2)oc1C (stereo not given) | 1.93 |
| N[C@@H]1CC[C@H](C(=O)NCc2ccc3nonc3c2)C1 | -5.35 |
| C[C@@H]1CN(C2(C(=O)N3CCOCC3)Cc3ccccc3C2)C[C@H](C)O1 | 1.12 |
| Cc1cnn(C2CCCN(C(=O)c3cn(-c4ccccc4)nn3)C2)c1 (stereo not given) | -22.1 |
| Cc1nc(C)n(CC2CCCCN2CCOc2cccc(C#N)c2)n1 (stereo not given) | -10 |
| CC(c1nc(C(C)(C)C)no1)N1CCN(C(=O)CN2CCOCC2)CC1 (stereo not given) | -3.51 |
| CCc1ccc(CN2CCN(C)c3ncccc3C2)o1 | 3.78 |
| COCCn1c(CN2CCCCO2)cnc1S(=O)(=O)CC1CCCCC1 | -6.58 |
| COc1ccc(C(=O)N2CC[C@](C)(O)[C@H](C)C2)cc1N1CCOCC1 | 14.9 |
| CCS(=O)(=O)N1CCc2cc(C(=O)NC)c(NCC3CC3)nc2CC1 | 1.88 |
| Cc1cc(NC(=O)CCN2CCn3c(nnc3C3CC3)C2)no1 | 7.11 |
| NCCn1cc(C(=O)N2CCCCCC2c2ccco2)nn1 (stereo not given) | -4.94 |
| CCc1nc(C)c(C(=O)NCCNC(=O)Cc2cccc(F)c2)s1 | 1.98 |
| O=C(c1[nH]c2ccc(Cl)cc2c1Cl)N1CCC2(CC1)OCCO2 | 23.5 |

| Compound | cytotoxicity at 10 µM [%] |
| --- | --- |
| CCOc1cc(C)nc(N2CCN(C(=O)c3ccc[nH]3)CC2)n1 | -4 |
| COc1cccc(CCC2CCCCN2)c1 (stereo not given) | -1.73 |
| NC(=O)C1CCN(C(=O)c2ccn(-c3ccc(F)cc3)n2)C1 (stereo not given) | -6.02 |
| CSc1ccccc1C(=O)C1CCCN(Cc2cc(C(C)C)[nH]n2)C1 (stereo not given) | -4.01 |
| COc1ccc(CC(=O)N2CCCC(n3cccn3)C2)cc1F (stereo not given) | -4.62 |
| Cc1n[nH]c(C)c1CN1CC[C@@H]2[C@@H](CCC(=O)N2CCc2c[nH]cn2)C1 | -3 |
| Cc1cccc(CN2C[C@@H]3COC[C@]3(COc3cccnc3)C2)n1 | 11.4 |
| O=C(Cc1cccc(F)c1)NCCNCC1CNc2ccnn2C1 (stereo not given) | 2.04 |
| COc1cccc2c1CCC2NC(=O)NCc1csc(N(C)C)n1 (stereo not given) | -1.37 |
| CN(Cc1noc(C2CC2)n1)CC1CCN(CCO)CC1 | -3.96 |
| CCCS(=O)(=O)N1Cc2ccnn2CC(c2nc(C)no2)C1 (stereo not given) | 5.98 |
| Cc1sc2c(C3CCCN(C)C3)nc(C)n2c1C (stereo not given) | -26.9 |
| CS(=O)(=O)NCCCNc1ccc(C(F)(F)F)cc1C#N | -2.18 |
| CCOCC(O)CN1CCN(C(=O)CC(C)(C)C)CC1 (stereo not given) | -5.95 |
| CCC(CC)(CNC(=O)OC(C)(C)C)NC(=O)C1CCCO1 (stereo not given) | 1.41 |
| COCc1ccc(CN[C@H]2C[C@@H](Cc3cc(CCO)on3)C2(C)C)o1 | -1.68 |
| CCOCc1cc(CN2CCn3c(CO)nnc3C2)ccc1OC | -37.2 |
| O=C1CCC(=O)N1CCN1CCN(c2cc(F)ccc2F)CC1 | 9.44 |
| Cc1cc(C(=O)N2CCC(CCC(=O)NCCN(C)C)CC2)ccc1O | 5.38 |
| CC(C)(C)c1n[nH]cc1CNC1CCC(OCC(F)(F)F)CC1 (stereo not given) | -0.0197 |
| CCc1nsc(N2CCCN(C(=O)c3ccc(OC)cc3)CC2)n1 | 4.05 |
| CCc1ccc(C(CNC(=O)c2c(C)noc2C)N(C)C)cc1 (stereo not given) | -7.83 |

| Compound | cytotoxicity at 10 µM [%] |
| --- | --- |
| Cc1ccc(F)c(OC2(C(=O)O)CCN(C(=O)C3CCCC3)CC2)c1 | 3.33 |
| CSc1cccc(CNC(=O)C2CC(=O)N(C3CC3)C2)c1 (stereo not given) | -12.3 |
| CSc1ccc(C(=O)N2CC(=O)N(CC3CC3)CC(O)C2)cc1 (stereo not given) | 0.174 |
| Cc1cc(C)n(Cc2cc(C(=O)N3CCCCC3c3nccs3)n[nH]2)n1 (stereo not given) | 13.8 |
| CS(=O)(=O)N1CCCCCC1C1CCN(Cc2nc(C3CC3)no2)CC1 (stereo not given) | -4.09 |
| CC[C@@H](CO)NC(=O)c1coc(COc2ccc(OC)cc2)n1 | 15 |
| CCC(NC(=O)NCc1cccc(N(C)C)n1)c1ccccc1OC (stereo not given) | 29.1 |
| CNC(=O)CN(C)C(=O)c1cc(Cl)c(I)cc1OC | 13.8 |
| O=c1[nH]ccn1CCCN1CC=C(c2cnn(-c3ccccc3)c2)CC1 | 7.95 |
| Cc1nc(CN(C)C2CCN(CC3CCC3)C2)no1 (stereo not given) | -8.19 |
| c1cc(CCN2CCC(NCc3ccsc3)CC2)ccn1 | -11 |
| COCC(NC(=O)c1ccco1)c1cccc(C(F)(F)F)c1 (stereo not given) | -3.96 |
| O=C(NCc1nc(NC2CCCC2)c2cc(Cl)ccc2n1)c1ccoc1 | -2.99 |
| CCC1(CC)CC(=O)N(CC(O)c2ccc(F)cc2)C1=O (stereo not given) | -0.438 |
| COCCN1CCCC2(CCN(Cc3nnc(C4CC4)o3)C2)C1=O (stereo not given) | 0.15 |
| CC(Cc1cn(CCc2nc(N)cc(O)n2)nn1)c1ccccc1 (stereo not given) | -5.58 |
| Cc1noc(C)c1CCC(=O)N1CCOCC1CC(=O)N1CCCC1 (stereo not given) | 0.282 |
| Cc1cnc(CN(Cc2ccc(Cl)s2)C2CCN(C)C2)o1 (stereo not given) | 14.5 |
| COc1cc(S(=O)(=O)N2CCc3ccccc32)cc(C(=O)O)c1OC | -7.54 |
| CC(C)N1CCC(C(=O)N2CCc3c(nc(CC4CC4)[nH]c3=O)C2)CC1 | -4.92 |
| COCC(=O)N1CC[C@@H](N2CCOCC2)[C@@H]1Cc1ccccc1 | -3.06 |
| Cc1cnc(N)nc1NCCSCc1[nH]cnc1C | 4.34 |

| Compound | cytotoxicity at 10 µM [%] |
| --- | --- |
| CC(C)(C#N)C(=O)Nc1nccn1Cc1ccc(Br)cc1 | -47.5 |
| CSCC1CCCN1CCc1ccncc1 (stereo not given) | 0.684 |
| Cc1nn(-c2ccccc2)cc1C(=O)N1CCCN2CCCC2C1 (stereo not given) | -2.21 |
| Cn1cc(-c2ncc(C(=O)NCCCn3ccccc3=O)s2)cn1 | 4.13 |
| Cc1noc(C)c1CNC(=O)N1CCC(CO)CC1 | -8.08 |
| CC(=O)N1CCN(Cc2ccc(Cl)c(F)c2)CC(O)C1 (stereo not given) | -1.48 |
| COCCCC1(CO)CCCN(CCc2ccccn2)C1 (stereo not given) | 7.42 |
| O=C(c1cc(C2CC2)nc2onc(-c3ccccc3)c12)N1CC(O)C1 | -50.5 |
| CCC(=O)N1CCC2(CC1)CN(C(C)=O)c1ccc(C)cc12 | 8.82 |
| Cc1n[nH]c(C)c1CNc1ccc(-c2nc(C3CC3)no2)cn1 | -24.3 |
| O=C(CC1CCCO1)NCc1ccc(Br)cc1F (stereo not given) | 4.72 |
| Cc1ccc(CC(=O)N2CCOCC2c2ncon2)cc1 (stereo not given) | -2.03 |
| CC(SCCNS(=O)(=O)c1cnn(C)c1)c1cccc(F)c1 (stereo not given) | 17.3 |
| O=C(c1ccccc1N1CCOCC1)N1CCCC1Cn1cccn1 (stereo not given) | -7.44 |
| CC(C)COCC1CN(C(=O)c2cscn2)Cc2ncn(C)c21 (stereo not given) | -109 |
| Cc1nc(CNC(=O)c2cc(COc3cccc(F)c3)[nH]n2)n[nH]1 | -2.52 |
| COc1ccc(C(C)N2CCC(C(=O)NC3CC3)CC2)cc1Cl (stereo not given) | -50.6 |
| c1coc(CN2CCCn3c(nnc3Cn3cccn3)C2)c1 | -0.945 |
| CCCc1nc(C)cc(NC(C)Cc2cnccn2)n1 (stereo not given) | -0.166 |
| CCn1cc(NC(=O)NCC2(N3CCOCC3)CCSC2)cn1 (stereo not given) | -17.1 |
| Cn1cc(CN2CC[C@]3(C[C@H](Oc4ccccn4)CO3)C2)cn1 | 10.8 |
| CC(=O)N1CC[C@@]2(O)CCCC[C@H]2[C@@H]1c1ccccc1 | 2.41 |
